TRPC4 agonist – activators of mouse TRPC4 channel; Q9QUQ5; HEK293 TRPC4beta/mu-opioid, Fluo4 calcium fluorescence; active compounds read high; B-score at 10 µM; actives 0.49% (n = 310,000);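 active = B-score above 5 SD of library B-scores, and initial fluorescence ratio not above library mean plus 5 SD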;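 note: positive B-score marks a calcium rise read as TRPC4 activation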
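Material: TRPC4beta and mu-opioid receptor HEK293 stable cells | Incubation: 45 min room-temperature Fluo4 loading, 110 s read | Detection: Kinetic Fluo4 calcium fluorescence | Measure: Integrated baseline-normalised fluorescence ratio, converted to per-well B score | Benchmarks: Low control buffer alone, high control maximal DAMGO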
TRPC4 potent – allosterically enhances the mouse TRPC4 cation channel | actives 0.42% (n = 310,000) | B-score at 10 µM | HEK293 TRPC4beta/mu-opioid, DAMGO EC20, Fluo-4 Ca2+ flux; active compounds read high;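 active = B-score of calcium response area above 5 SD of library B-scores, with initial fluorescence ratio within 5 SD of library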;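 note: B-score of integrated fluorescence ratio over time as area under calcium response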
TRPC6 activator – activators of mouse TRPC6 channel; AID 2550; actives 0.13% (n = 310,000); HEK293-TRPC6 membrane potential dye fluorescence; active compounds read high; B-score at 10 µM;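 active = B-score of the integrated fluorescence ratio above library mean plus 3 SD, and starting fluorescence ratio within library mean plus 5 SD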;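 note: higher score means more depolarization so channel activation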
Target sequence (Q61143 whole entry, looked up): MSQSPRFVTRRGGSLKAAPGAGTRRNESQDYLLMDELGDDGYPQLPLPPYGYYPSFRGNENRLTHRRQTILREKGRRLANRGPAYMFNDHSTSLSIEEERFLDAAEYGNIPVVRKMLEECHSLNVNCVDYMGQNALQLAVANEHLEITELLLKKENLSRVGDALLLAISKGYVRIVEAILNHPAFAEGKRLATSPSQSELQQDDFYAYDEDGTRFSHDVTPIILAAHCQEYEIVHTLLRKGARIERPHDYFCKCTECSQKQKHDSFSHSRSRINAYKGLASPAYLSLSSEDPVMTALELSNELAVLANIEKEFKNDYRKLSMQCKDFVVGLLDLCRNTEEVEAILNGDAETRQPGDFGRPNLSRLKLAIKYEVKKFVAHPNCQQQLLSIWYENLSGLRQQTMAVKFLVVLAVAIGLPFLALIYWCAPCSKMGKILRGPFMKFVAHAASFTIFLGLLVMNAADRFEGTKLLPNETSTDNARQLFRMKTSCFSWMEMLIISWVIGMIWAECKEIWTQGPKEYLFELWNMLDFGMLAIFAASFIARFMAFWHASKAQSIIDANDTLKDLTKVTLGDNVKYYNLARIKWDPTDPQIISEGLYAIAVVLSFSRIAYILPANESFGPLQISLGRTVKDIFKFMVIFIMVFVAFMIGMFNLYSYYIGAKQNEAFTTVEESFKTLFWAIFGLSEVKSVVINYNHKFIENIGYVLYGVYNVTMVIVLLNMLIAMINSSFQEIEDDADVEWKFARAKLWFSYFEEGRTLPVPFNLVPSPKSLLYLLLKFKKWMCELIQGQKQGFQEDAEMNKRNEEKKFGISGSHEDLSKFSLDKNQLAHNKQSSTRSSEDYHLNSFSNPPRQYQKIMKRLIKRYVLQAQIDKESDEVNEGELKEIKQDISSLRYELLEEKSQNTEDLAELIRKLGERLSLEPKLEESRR
TRPC6 inh – inhibitors of mouse TRPC6 channel. actives 1.1% (n = 310,000). HEK293-TRPC6, membrane potential dye, ACh-evoked depolarization; active compounds read low. Q61143. B-score at 10 µM. AID 2553;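 active = B-score under library mean minus 3 SD, initial fluorescence not abnormally high, positive integrated signal ratio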;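 note: B-score derived from integrated fluorescence ratio over the kinetic read; more negative B-score means stronger inhibition of depolarization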
TRPC4 block – blocks the mouse TRPC4 cation channel | Q9QUQ5 | HEK293 TRPC4beta/mu-opioid, DAMGO-evoked Fluo4 calcium flux; active compounds read low | B-score at 10 µM | actives 0.39% (n = 300,000);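 active = B-score over 3 SD under the library average, no early fluorescence shift, positive overall ratio signal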
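Assay system: Stable TRPC4beta/mu-opioid receptor HEK293 cells | Reagent: DAMGO in two steps, submaximal then maximal | Compound dosing: Single concentration per test compound | Signal: Fluo4 Ca2+ flux fluorescence | Evaluation: Per-well B score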
TRPC4 sel inh 2 – mouse TRPC4 off-target activity of TRPC6 inhibitors, second screen | shares compounds with TRPC6 inh | HEK293 TRPC4/MOR, membrane potential dye fluorescence; channel activated by saturating DAMGO dose | inhibition, % at 10 µM | actives 42% (n = 920);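 active = compounds whose fluorescence signal differed from control wells by over 3 SD, either direction, in both duplicate plates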
TRPC4 spec – mouse TRPC4 off-target activity of TRPC6 inhibitors; HEK293 TRPC4/mu-opioid, membrane potential fluorescence; shares compounds with TRPC6 inh; actives 61% (n = 920); activity change, negative = inhibition, % at 10 µM;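 active = rise or fall in signal beyond 3 SD of buffer-only wells in both replicate plates, either sign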;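 note: integrated kinetic ratio of fluorescence range over baseline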
HEK293 MPD ctr 2-1 – second check of TRPC6 inhibitor effects in parental HEK293 cells. shares compounds with TRPC6 inh. parental HEK293 membrane potential dye fluorescence; maximal acetylcholine challenge after compound addition. signal change vs control, % at 10 µM. actives 31% (n = 920). AID 2779;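 active = membrane potential signal moving either way by over 3 SD of the maximum-effect control, in both duplicate plates, meaning non-specific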
HEK293 MPD ctr-1 – parental HEK293 nonspecific activity of TRPC6 inhibitors; membrane potential signal change, % at 10 µM; actives 60% (n = 920); shares compounds with TRPC6 inh; AID 2780; parental HEK293 membrane potential dye fluorescence;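 active = membrane potential signal shifting up or down by more than 3 SD of buffer-only wells, on both duplicate plates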
HEK293 MPD ctr-2 – checks TRPC6 modulator effects in parental HEK293 cells | shares compounds with TRPC6 inh | actives 51% (n = 2,400) | membrane potential signal change, % at 10 µM | membrane potential dye fluorescence;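 active = membrane potential signal moves up or down beyond 5 SD from buffer-only wells, on both duplicate plates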
HEK293 MPD ctr 2-2 – parental HEK293 nonspecific activity of TRPC6 modulators, second screen. shares compounds with TRPC6 inh. inhibition, % at 10 µM. membrane potential dye fluorescence; after compound, maximal acetylcholine stimulation. actives 14% (n = 2,400);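 active = membrane potential signal drops by more than 5 SD from the mean control signal, in both duplicate plates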;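 note: plate controls were acetylcholine ECmax control wells for no effect and buffer only wells for full effect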
TRPC4 ctr mod – selectivity of TRPC6 modulators against mouse TRPC4; AID 488927; actives 69% (n = 2,400); shares compounds with TRPC6 inh; percent change from control (negative = decrease, positive = increase), % at 10 µM; HEK293 TRPC4/mu-opioid, membrane potential fluorescence;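 active = membrane potential signal moved up or down beyond 5 SD of buffer control wells, in both duplicate plates, actives on both sides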;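 note: plate controls were assay buffer wells for no effect and DAMGO maximal-effect wells for full effect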
TRPC4 ctr inh 2 – mouse TRPC4 off-target activity of TRPC6 modulators, second screen. shares compounds with TRPC6 inh. HEK293 TRPC4/mu-opioid, membrane potential dye fluorescence; stimulated with maximal-effect DAMGO. inhibition, % at 10 µM. actives 55% (n = 2,400). AID 488928;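 active = drop in membrane potential signal beyond 5 SD of the control wells in both duplicate plates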;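 note: TRPC4 counter screen for TRPC6 hits run under conditions tuned for TRPC6 not TRPC4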
TRPC6 block conf – confirmation of mouse TRPC6 inhibitors; shares compounds with TRPC6 inh; HEK293-TRPC6, membrane potential dye, ACh-evoked depolarization; inhibition, % at 10 µM; actives 43% (n = 3,300);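 active = fluorescence ratio falls more than 5 SD below the full-stimulation control mean, in both duplicate runs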;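 note: integrated fluorescence ratio of peak minus minimum over baseline after agonist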
TRPC6 act confirm – mouse TRPC6 activator confirmation; actives 11% (n = 2,800); activation, % at 10 µM; shares compounds with TRPC6 inh; AID 488961; HEK293-TRPC6 membrane potential dye fluorescence, FDSS;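 active = ratio signal rise beyond 5 SD above unstimulated control wells' mean, seen in both duplicate runs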;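 note: plate controls were buffer EC0 wells for no effect and acetylcholine ECmax response for full effect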
* marks the source's active call; other numbers are inactive results; i = inactive; / = not tested or not shown. In the library only some 2.3% were active in any assay of this set; here they are far more common.

SMILES	TRPC4 agonist	TRPC4 potent	TRPC6 activator	TRPC6 inh	TRPC4 block	TRPC6 block conf	TRPC6 act confirm	others
Cc1cccc(-n2c(C)cc(/C=N/n3cnnc3)c2C)c1	i	i	i	i	i	/	/
Cc1ccc(C)c(N2CCN(CCCNC(=O)Cn3cc4c(n3)CCC(C)C4)CC2)c1 (stereo not given)	i	i	14*	i	i	i	i	HEK293 MPD ctr-2=94%*;HEK293 MPD ctr 2-2=i;TRPC4 ctr mod=16%*;TRPC4 ctr inh 2=62%*
O=[N+]([O-])c1cccc(S(=O)(=O)NCC2CC3CCC2C3)c1 (stereo not given)	i	i	i	i	i	/	/
Cc1ccc(S(=O)(=O)Nc2cccc(C(=O)NC3CCN(Cc4ccccc4)CC3)c2)cc1F	i	i	i	i	i	/	/
CN1CCN(CCC(=O)Nc2ccccc2)CC1	i	i	i	i	i	/	/
CN1C(=O)CS/C1=N\NC(=O)COc1cccc2cccnc12	i	i	i	-5.9*	i	i	i	HEK293 MPD ctr-2=-230%*;HEK293 MPD ctr 2-2=i;TRPC4 ctr mod=-42%*;TRPC4 ctr inh 2=i
NCCc1nnc(SCc2ccccc2Cl)o1	i	i	i	i	i	/	/
c1ccc(-c2nn3c(C4CCCCC4)nnc3s2)nc1	i	i	i	i	i	/	/
Cc1ccc(C2CC(=O)c3cnn(-c4nc(C)cc(C)n4)c3C2)cc1 (stereo not given)	i	i	i	i	i	/	/
COc1ccc(/C=N/NC(=O)c2nnn(-c3nonc3N)c2CN(C)c2ccccc2)cc1	i	i	i	i	i	/	/
CC(C)c1ccc(N=C2N=C(N)c3ccccc32)cc1	i	i	i	-6.1*	i	73%*	i	HEK293 MPD ctr-2=i;HEK293 MPD ctr 2-2=i;TRPC4 ctr mod=-29%*;TRPC4 ctr inh 2=77%*
Cc1nn(-c2ccccc2)c(C)c1/C=N/Nc1nc2ccccc2[nH]1	i	i	i	i	i	/	/
Cc1ccc(CCNC(=O)CCS(=O)(=O)c2ccc(Br)cc2)cc1	i	i	i	i	i	/	/
CCNc1nc(SCC(N)=O)nc2sc3c(c12)CCN(C)C3	i	i	i	-6.6*	i	52%*	i	HEK293 MPD ctr-2=-196%*;HEK293 MPD ctr 2-2=i;TRPC4 ctr mod=-38%*;TRPC4 ctr inh 2=43%*
Cc1cc(=O)n2c3ccccc3n(CC(O)CN3CCCC3)c2c1C#N (stereo not given)	i	i	i	-8*	i	53%*	i	TRPC4 sel inh 2=68%*;TRPC4 spec=-19%*;HEK293 MPD ctr 2-1=i;HEK293 MPD ctr-1=-280%*
O=C(Nc1ccccc1-c1ccccc1)NC1CC2CCCC(C1)N2Cc1ccc(F)cc1 (stereo not given)	i	i	i	-8*	i	51%*	i	TRPC4 sel inh 2=51%*;TRPC4 spec=4.8%*;HEK293 MPD ctr 2-1=i;HEK293 MPD ctr-1=4.0%*
Cc1cc(-c2ccccc2)n(-c2ccccc2)n1	i	i	i	i	i	/	/
CN(C(=O)CCCN1CCCC1=O)C1CCCN(Cc2ccccc2F)C1 (stereo not given)	i	i	i	-5.1*	i	i	i	HEK293 MPD ctr-2=i;HEK293 MPD ctr 2-2=i;TRPC4 ctr mod=i;TRPC4 ctr inh 2=i
CCN(CC)c1ccc(/C=C(/C#N)C(=O)NCc2ccccc2)o1	i	i	19*	i	i	i	132%*	HEK293 MPD ctr-2=590%*;HEK293 MPD ctr 2-2=i;TRPC4 ctr mod=183%*;TRPC4 ctr inh 2=i
Cc1cc(NCCN2CCOCC2)c2ccc3ccccc3c2n1	i	i	i	-6.5*	i	57%*	i	HEK293 MPD ctr-2=-94%*;HEK293 MPD ctr 2-2=65%*;TRPC4 ctr mod=-26%*;TRPC4 ctr inh 2=70%*
O=C(NC(Nc1nc2ccc([N+](=O)[O-])cc2s1)(C(F)(F)F)C(F)(F)F)c1cccnc1	i	i	15*	-8.2*	i	77%*	88%*	HEK293 MPD ctr-2=388%*;HEK293 MPD ctr 2-2=93%*;TRPC4 ctr mod=92%*;TRPC4 ctr inh 2=60%*
CN(CCOC(=O)C1c2ccccc2Oc2ccccc21)C(C)(C)C	i	i	i	-10*	i	68%*	/	TRPC4 sel inh 2=i;TRPC4 spec=15%*;HEK293 MPD ctr 2-1=24%*;HEK293 MPD ctr-1=11%*
COC(=O)C1=NN(C(=O)c2ccc(C)cc2)C(O)(c2ccc(Cl)cc2)C1 (stereo not given)	102*	i	34*	-6.6*	i	77%*	298%*	HEK293 MPD ctr-2=421%*;HEK293 MPD ctr 2-2=i;TRPC4 ctr mod=82%*;TRPC4 ctr inh 2=i
Cc1cc(Cl)c2oc(C(=O)N(C)Cc3cc(C)[nH]n3)c(C)c2c1	i	i	i	i	i	/	/
COc1ccc(OC)c(Cc2nnc(CCC(=O)NC3CCCCC3)o2)c1	i	i	i	i	i	/	/
COc1ccc(CCNC(=O)C2CCN(Cc3nc(-c4cccc(Cl)c4)oc3C)CC2)cc1OC	i	i	i	-7.3*	i	i	i	HEK293 MPD ctr-2=i;HEK293 MPD ctr 2-2=i;TRPC4 ctr mod=i;TRPC4 ctr inh 2=75%*
COc1ccc(CN=CC2=C(O)CNC2=O)cc1	i	i	i	i	i	/	/
CN1CCc2c(sc(NC(=O)c3ccc(S(=O)(=O)N4CCOCC4)cc3)c2C(N)=O)C1	i	i	i	-7.6*	i	i	i	HEK293 MPD ctr-2=-258%*;HEK293 MPD ctr 2-2=i;TRPC4 ctr mod=-51%*;TRPC4 ctr inh 2=35%*
CC1CN(CC(=O)Nc2nc(-c3ccc(Cl)cc3)cs2)CC(C)O1 (stereo not given)	i	i	i	i	i	/	/

Screens (PubChem)
